Data published in ChEMBL document CHEMBL4689842, “EUbOPEN Chemogenomics Library wave 1” (2021).

Test system: U2OS
Experiment: Multiplex assay against U2OS
Format: toxicity, cell-based
Conditions: human
Procedure, shortened: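 At seeding, live cells were stained with Hoechst33342, BioTracker Green Microtubule Cytoskeleton Dye, MitoTracker Red and Annexin V Alexa Fluor 680. After compound addition they were imaged on a CQ1 microscope at 37°C and 5% CO2, and CellPathfinder machine-learning gating sorted them into Hoechst high-intensity objects or normal cells, with normal cells further split into healthy, pyknosed or fragmented nuclei and pyknosed cells into mitotic or apoptotic. Tubulin, mitochondrial-mass and membrane-permeability phenotypes are given as per cents of cells with healthy nuclei.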

[1] = 12 h, 1 µM, compound concentration 1 uM, replicate 1
[2] = 12 h, 1 µM, compound concentration 1 uM, replicate 2
[3] = 12 h, 10 µM, compound concentration 10 uM, replicate 1
[4] = 12 h, 10 µM, compound concentration 10 uM, replicate 2
[5] = 24 h, 1 µM, compound concentration 1 uM, replicate 1
[6] = 24 h, 1 µM, compound concentration 1 uM, replicate 2
[7] = 24 h, 10 µM, compound concentration 10 uM, replicate 1
[8] = 24 h, 10 µM, compound concentration 10 uM, replicate 2
[9] = 48 h, 1 µM, compound concentration 1 uM, replicate 1
[10] = 48 h, 1 µM, compound concentration 1 uM, replicate 2
[11] = 48 h, 10 µM, compound concentration 10 uM, replicate 1
[12] = 48 h, 10 µM, compound concentration 10 uM, replicate 2

With `CC(C)Oc1ccccc1C(=O)Nc1ccccc1C(=O)Nc1cccc(S(=O)(=O)C(F)(F)F)c1` the “Population Apoptotic (%)” value [1] was 47%, the “Population Fragmented Nuclei (%)” value [1] was 14% and the “Population Healthy Nuclei (%)” value [1] was 67%. The “Population Hoechst High Intensity Objects (%)” value [1] was 11%, the “Population Membrane Permeable-Phenotype (%)” value [1] was 4% and the “Population Mitochondria Different-Phenotype (%)” value [1] was 61%. For the same compound, the “Population Mitotic Cells (%)” value [1] was 52%, the “Population Normal (%)” value [1] was 88% and the “Population Pyknosed Nuclei (%)” value [1] was 18%. For the same compound, the “Population Tubulin-Different-Phenotype (%)” value [1] was 55%, the “Total Cell Count” value [1] was 120 and the “Population Apoptotic (%)” value [2] was 33%. The “Population Fragmented Nuclei (%)” value [2] was 20%, the “Population Healthy Nuclei (%)” value [2] was 74% and the “Population Hoechst High Intensity Objects (%)” value [2] was 5%. The “Population Membrane Permeable-Phenotype (%)” value [2] was 10%, the “Population Mitochondria Different-Phenotype (%)” value [2] was 45% and the “Population Mitotic Cells (%)” value [2] was 66%. The “Population Normal (%)” value [2] was 94%, the “Population Pyknosed Nuclei (%)” value [2] was 6% and the “Population Tubulin-Different-Phenotype (%)” value [2] was 37%. The “Total Cell Count” value [2] was 62, the “Population Apoptotic (%)” value [3] was 68% and the “Population Fragmented Nuclei (%)” value [3] was 14%. The “Population Healthy Nuclei (%)” value [3] was 61%, the “Population Hoechst High Intensity Objects (%)” value [3] was 8% and the “Population Membrane Permeable-Phenotype (%)” value [3] was 95%. For the same compound, the “Population Mitochondria Different-Phenotype (%)” value [3] was 61%, the “Population Mitotic Cells (%)” value [3] was 32% and the “Population Normal (%)” value [3] was 91%. The “Population Pyknosed Nuclei (%)” value [3] was 24%, the “Total Cell Count” value [3] was 142 and the “Population Apoptotic (%)” value [4] was 90%. For the same compound, the “Population Fragmented Nuclei (%)” value [4] was 17%, the “Population Healthy Nuclei (%)” value [4] was 71% and the “Population Hoechst High Intensity Objects (%)” value [4] was 4%. The “Population Membrane Permeable-Phenotype (%)” value [4] was 97%, the “Population Mitochondria Different-Phenotype (%)” value [4] was 92% and the “Population Mitotic Cells (%)” value [4] was 10%. The “Population Normal (%)” value [4] was 96%, the “Population Pyknosed Nuclei (%)” value [4] was 10% and the “Population Tubulin-Different-Phenotype (%)” value [4] was 100%. The “Total Cell Count” value [4] was 53, the “Population Apoptotic (%)” value [5] was 55% and the “Population Fragmented Nuclei (%)” value [5] was 15%. For the same compound, the “Population Healthy Nuclei (%)” value [5] was 71%, the “Population Hoechst High Intensity Objects (%)” value [5] was 8% and the “Population Membrane Permeable-Phenotype (%)” value [5] was 2%. For the same compound, the “Population Mitochondria Different-Phenotype (%)” value [5] was 48%, the “Population Mitotic Cells (%)” value [5] was 44% and the “Population Normal (%)” value [5] was 91%. For the same compound, the “Population Pyknosed Nuclei (%)” value [5] was 13%, the “Population Tubulin-Different-Phenotype (%)” value [5] was 48% and the “Total Cell Count” value [5] was 109. For the same compound, the “Population Apoptotic (%)” value [6] was 33%, the “Population Fragmented Nuclei (%)” value [6] was 21% and the “Population Healthy Nuclei (%)” value [6] was 66%. For the same compound, the “Population Hoechst High Intensity Objects (%)” value [6] was 7%, the “Population Membrane Permeable-Phenotype (%)” value [6] was 11% and the “Population Mitochondria Different-Phenotype (%)” value [6] was 58%. For the same compound, the “Population Mitotic Cells (%)” value [6] was 66%, the “Population Normal (%)” value [6] was 92% and the “Population Pyknosed Nuclei (%)” value [6] was 11%. The “Population Tubulin-Different-Phenotype (%)” value [6] was 35%, the “Total Cell Count” value [6] was 57 and the “Population Apoptotic (%)” value [7] was 74%. For the same compound, the “Population Fragmented Nuclei (%)” value [7] was 23%, the “Population Healthy Nuclei (%)” value [7] was 48% and the “Population Hoechst High Intensity Objects (%)” value [7] was 6%. For the same compound, the “Population Membrane Permeable-Phenotype (%)” value [7] was 92%, the “Population Mitochondria Different-Phenotype (%)” value [7] was 74% and the “Population Mitotic Cells (%)” value [7] was 25%. For the same compound, the “Population Normal (%)” value [7] was 93%, the “Population Pyknosed Nuclei (%)” value [7] was 27% and the “Population Tubulin-Different-Phenotype (%)” value [7] was 100%. The “Total Cell Count” value [7] was 148, the “Population Apoptotic (%)” value [8] was 100% and the “Population Fragmented Nuclei (%)” value [8] was 17%. The “Population Healthy Nuclei (%)” value [8] was 56%, the “Population Hoechst High Intensity Objects (%)” value [8] was 11% and the “Population Membrane Permeable-Phenotype (%)” value [8] was 91%. The “Population Mitochondria Different-Phenotype (%)” value [8] was 94%, the “Population Mitotic Cells (%)” value [8] was 0% and the “Population Normal (%)” value [8] was 88%. For the same compound, the “Population Tubulin-Different-Phenotype (%)” value [8] was 98%, the “Total Cell Count” value [8] was 55 and the “Population Apoptotic (%)” value [9] was 81%. For the same compound, the “Population Fragmented Nuclei (%)” value [9] was 10%, the “Population Healthy Nuclei (%)” value [9] was 74% and the “Population Hoechst High Intensity Objects (%)” value [9] was 3%. For the same compound, the “Population Membrane Permeable-Phenotype (%)” value [9] was 4%, the “Population Mitochondria Different-Phenotype (%)” value [9] was 31% and the “Population Mitotic Cells (%)” value [9] was 18%. For the same compound, the “Population Normal (%)” value [9] was 96%, the “Population Pyknosed Nuclei (%)” value [9] was 14% and the “Population Tubulin-Different-Phenotype (%)” value [9] was 25%. The “Total Cell Count” value [9] was 109, the “Population Apoptotic (%)” value [10] was 66% and the “Population Fragmented Nuclei (%)” value [10] was 22%. For the same compound, the “Population Healthy Nuclei (%)” value [10] was 72%, the “Population Hoechst High Intensity Objects (%)” value [10] was 7% and the “Population Membrane Permeable-Phenotype (%)” value [10] was 18%. For the same compound, the “Population Mitochondria Different-Phenotype (%)” value [10] was 48%, the “Population Mitotic Cells (%)” value [10] was 33% and the “Population Normal (%)” value [10] was 92%. For the same compound, the “Population Pyknosed Nuclei (%)” value [10] was 5%, the “Population Tubulin-Different-Phenotype (%)” value [10] was 41% and the “Total Cell Count” value [10] was 56. For the same compound, the “Population Apoptotic (%)” value [11] was 77%, the “Population Fragmented Nuclei (%)” value [11] was 64% and the “Population Healthy Nuclei (%)” value [11] was 19%. The “Population Hoechst High Intensity Objects (%)” value [11] was 7%, the “Population Membrane Permeable-Phenotype (%)” value [11] was 36% and the “Population Mitochondria Different-Phenotype (%)” value [11] was 84%. The “Population Mitotic Cells (%)” value [11] was 22%, the “Population Normal (%)” value [11] was 93% and the “Population Pyknosed Nuclei (%)” value [11] was 15%. The “Population Tubulin-Different-Phenotype (%)” value [11] was 93%, the “Total Cell Count” value [11] was 190 and the “Population Apoptotic (%)” value [12] was 64%. The “Population Fragmented Nuclei (%)” value [12] was 43%, the “Population Healthy Nuclei (%)” value [12] was 38% and the “Population Hoechst High Intensity Objects (%)” value [12] was 9%. The “Population Membrane Permeable-Phenotype (%)” value [12] was 62%, the “Population Mitochondria Different-Phenotype (%)” value [12] was 75% and the “Population Mitotic Cells (%)” value [12] was 36%. For the same compound, the “Population Normal (%)” value [12] was 90%, the “Population Pyknosed Nuclei (%)” value [12] was 17% and the “Population Tubulin-Different-Phenotype (%)” value [12] was 98%. The “Total Cell Count” value [12] was 64.
